ChEMBL document CHEMBL4610021, “Synthesis and immunostimulatory activity of sugar-conjugated TLR7 ligands” (Bioorg Med Chem Lett, 2020)
pEC50: −log10 of the molar value.

Key:
Type in all cases: cell-based
Toll-like receptor 7 [1] = target: T1, Toll-like receptor 7 (Mus musculus, UniProt P58681); experiment: Agonist activity at TLR7 in mouse RAW264.7 cells assessed as immunostimulatory activity by measuring increase in TNFalpha secretion incubated for 18 hrs by ELISA
T1 sequence (P58681 whole entry): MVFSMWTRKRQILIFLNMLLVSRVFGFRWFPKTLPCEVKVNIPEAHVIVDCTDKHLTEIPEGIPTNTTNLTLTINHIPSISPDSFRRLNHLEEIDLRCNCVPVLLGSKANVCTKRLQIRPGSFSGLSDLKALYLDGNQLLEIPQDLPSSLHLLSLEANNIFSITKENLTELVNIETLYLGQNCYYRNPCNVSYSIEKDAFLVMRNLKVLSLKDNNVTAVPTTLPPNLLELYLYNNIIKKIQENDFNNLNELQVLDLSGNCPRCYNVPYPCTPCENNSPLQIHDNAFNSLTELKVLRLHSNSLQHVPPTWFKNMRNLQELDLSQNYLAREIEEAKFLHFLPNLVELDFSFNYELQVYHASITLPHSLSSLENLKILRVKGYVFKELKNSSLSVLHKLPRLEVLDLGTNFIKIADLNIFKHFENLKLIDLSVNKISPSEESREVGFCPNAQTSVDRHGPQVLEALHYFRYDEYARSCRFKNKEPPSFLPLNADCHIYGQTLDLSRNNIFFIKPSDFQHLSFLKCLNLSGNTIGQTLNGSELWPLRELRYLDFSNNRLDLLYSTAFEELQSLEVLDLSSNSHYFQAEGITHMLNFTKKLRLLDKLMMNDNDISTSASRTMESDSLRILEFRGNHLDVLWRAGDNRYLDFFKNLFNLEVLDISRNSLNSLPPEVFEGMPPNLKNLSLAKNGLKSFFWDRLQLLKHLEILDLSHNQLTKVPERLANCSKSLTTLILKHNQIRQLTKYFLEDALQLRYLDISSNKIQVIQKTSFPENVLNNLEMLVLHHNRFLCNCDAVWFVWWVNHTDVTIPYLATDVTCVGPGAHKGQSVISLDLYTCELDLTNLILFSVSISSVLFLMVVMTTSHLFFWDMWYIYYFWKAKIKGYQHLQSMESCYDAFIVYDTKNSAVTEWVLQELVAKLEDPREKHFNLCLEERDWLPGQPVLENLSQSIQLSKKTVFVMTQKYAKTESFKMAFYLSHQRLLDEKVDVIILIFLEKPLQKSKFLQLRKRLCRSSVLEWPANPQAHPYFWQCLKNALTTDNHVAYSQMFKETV
In short: (§1)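 Murine RAW264.7 macrophages plated at 1×10^4 cells/well, incubated 18 h with serially diluted compound; 0.25% DMSO vehicle. TNF-α in culture supernatant measured by ELISA. EC50 calculated by curve fitting; Emax as % of unconjugated reference ligand. Means ± SD of triplicate, representative of three independent experiments.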

[2] = target: T2, Toll-like receptor 7 (Mus musculus) (UniProt P58681); experiment: Agonist activity at TLR7 in mouse BMDC cells assessed as immunostimulatory activity by measuring increase in IL6 secretion incubated for 18 hrs by ELISA relative to 1V209
T2 sequence (whole entry): T1 sequence (P58681 whole entry)
In short: (§2)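 Primary murine bone marrow-derived dendritic cells plated at 1×10^5 cells/well and exposed to serially diluted compound; 0.25% DMSO vehicle. IL-6 in supernatant measured by ELISA. EC50 calculated by curve fitting; Emax expressed as % relative to the unconjugated reference ligand. Means ± SD of triplicate, representative of three independent experiments.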

Toll-like receptor 7 [3] = target: T1, Toll-like receptor 7; experiment: Agonist activity at TLR7 in mouse BMDC cells assessed as immunostimulatory activity by measuring increase in IL6 secretion incubated for 18 hrs by ELISA; in short: as §2
[4] = target: T2, Toll-like receptor 7 (Mus musculus); experiment: Agonist activity at TLR7 in mouse RAW264.7 cells assessed as immunostimulatory activity by measuring increase in TNFalpha secretion incubated for 18 hrs by ELISA relative to 1V209; in short: as §1
Toll-like receptor 7 [5] = target: T1, Toll-like receptor 7; experiment: Agonist activity at TLR7 in mouse RAW264.7 cells assessed as immunostimulatory activity by measuring increase in TNFalpha secretion incubated for 6 hrs in absence of actin polymerization inhibitor cytochalasin D by ELISA
In short: (§3)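 RAW264.7 cells seeded at 1.5×10^4 cells/well, pre-incubated with or without 1 μM cytochalasin D, then exposed 6 h to serially diluted compound. TNF-α and IL-6 in supernatants determined by ELISA. Means ± SD of triplicate, representative of three independent experiments.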

Toll-like receptor 7 [6] = target: T1, Toll-like receptor 7; experiment: Agonist activity at TLR7 in mouse RAW264.7 cells assessed as immunostimulatory activity by measuring increase in TNFalpha secretion preincubated with actin polymerization inhibitor cytochalasin D followed by incubation with compound for 6 hrs by ELISA; in short: as §3
[7] = target: T3, Toll-like receptor 7 (Homo sapiens) (UniProt Q9NYK1); experiment: Agonist activity at TLR7 in human PBMC cells assessed as immunostimulatory activity by measuring fold increase in TNFalpha secretion at 10 uM incubated for 18 hrs by ELISA relative to 1V209
T3 sequence (whole entry): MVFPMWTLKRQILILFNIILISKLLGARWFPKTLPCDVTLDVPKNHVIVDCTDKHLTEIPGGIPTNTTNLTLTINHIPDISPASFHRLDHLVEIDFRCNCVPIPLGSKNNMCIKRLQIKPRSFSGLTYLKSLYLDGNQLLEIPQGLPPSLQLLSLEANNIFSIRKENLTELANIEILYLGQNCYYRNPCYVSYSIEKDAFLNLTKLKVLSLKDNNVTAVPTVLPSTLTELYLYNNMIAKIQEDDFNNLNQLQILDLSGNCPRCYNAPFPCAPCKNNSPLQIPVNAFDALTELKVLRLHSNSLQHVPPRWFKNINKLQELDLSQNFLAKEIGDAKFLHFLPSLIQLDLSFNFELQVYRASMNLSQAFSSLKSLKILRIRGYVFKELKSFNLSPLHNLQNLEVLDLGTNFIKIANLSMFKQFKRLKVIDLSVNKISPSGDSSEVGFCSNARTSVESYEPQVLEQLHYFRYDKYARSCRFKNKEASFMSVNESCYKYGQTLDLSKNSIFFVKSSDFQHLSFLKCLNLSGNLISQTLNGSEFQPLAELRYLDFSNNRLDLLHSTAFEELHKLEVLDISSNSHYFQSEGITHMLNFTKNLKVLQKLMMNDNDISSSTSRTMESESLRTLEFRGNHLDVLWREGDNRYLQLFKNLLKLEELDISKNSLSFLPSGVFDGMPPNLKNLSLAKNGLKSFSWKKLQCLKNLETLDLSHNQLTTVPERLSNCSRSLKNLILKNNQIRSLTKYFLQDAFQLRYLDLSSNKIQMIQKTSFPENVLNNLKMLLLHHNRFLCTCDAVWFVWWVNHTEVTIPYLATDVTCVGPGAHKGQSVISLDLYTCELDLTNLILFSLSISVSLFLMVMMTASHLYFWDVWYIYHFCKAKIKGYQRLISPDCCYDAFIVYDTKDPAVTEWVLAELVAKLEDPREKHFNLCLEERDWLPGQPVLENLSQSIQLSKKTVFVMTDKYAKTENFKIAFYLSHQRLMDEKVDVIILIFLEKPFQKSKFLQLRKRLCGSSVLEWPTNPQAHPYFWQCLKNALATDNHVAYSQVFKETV
In short: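 Human PBMC plated at 2×10^5 cells/well, exposed 18 h to 10 μM compound; 0.25% DMSO vehicle control. Cytokine in culture supernatant quantified by ELISA. Means ± SD of triplicate, representative of three independent experiments; one-way ANOVA with Dunnett's multiple comparisons test.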

| pEC50 (Toll-like receptor 7 [1]) | Emax [2] [%] | pEC50 (Toll-like receptor 7 [3]) | Emax [4] [%] | pEC50 (Toll-like receptor 7 [5]) | pEC50 (Toll-like receptor 7 [6]) | fold change (FC) [7] | SMILES |
| --- | --- | --- | --- | --- | --- | --- | --- |
| 7.10 | 142 | 6.96 | 177 |  |  |  | COCCOc1nc(N)c2nc(O)n(Cc3ccc(C(=O)NC4O[C@H](CO)[C@@H](O[C@@H]5O[C@H](CO)[C@H](O)[C@H](O)[C@H]5O)[C@H](O)[C@H]4O)cc3)c2n1 (stereo partly specified) |
| 6.64 | 118 | 6.70 | 87 | 6.31 | 6.04 |  | COCCOc1nc(N)c2nc(O)n(Cc3ccc(C(=O)NC4O[C@H](CO)[C@@H](O)[C@H](O)[C@H]4O)cc3)c2n1 (stereo partly specified) |
| 6.82 | 139 | 6.68 | 83 |  |  |  | COCCOc1nc(N)c2nc(O)n(Cc3ccc(C(=O)N[C@H]4C(O)O[C@H](CO)[C@H](O)[C@@H]4O)cc3)c2n1 (stereo partly specified) |
| 6.87 | 159 | 7.00 | 157 | 6.56 | 6.23 | 2 | COCCOc1nc(N)c2nc(O)n(Cc3ccc(C(=O)NC4O[C@H](CO)[C@@H](O[C@H]5O[C@H](CO)[C@@H](O)[C@H](O)[C@H]5O)[C@H](O)[C@H]4O)cc3)c2n1 (stereo partly specified) |
| 6.54 | 127 | 6.82 | 135 |  |  |  | COCCOc1nc(N)c2nc(O)n(Cc3ccc(C(=O)NC[C@H]4O[C@@H]5O[C@H]6[C@H](O)[C@@H](O)[C@@H](O[C@H]7[C@H](O)[C@@H](O)[C@@H](O[C@H]8[C@H](O)[C@@H](O)[C@@H](O[C@H]9[C@H](O)[C@@H](O)[C@@H](O[C@H]%10[C@H](O)[C@@H](O)[C@@H](O[C@H]%11[C@H](O)[C@@H](O)[C@@H](O[C@H]4[C@H](O)[C@H]5O)O[C@@H]%11CO)O[C@@H]%10CO)O[C@@H]9CO)O[C@@H]8CO)O[C@@H]7CO)O[C@@H]6CO)cc3)c2n1 |
| 6.50 | 118 | 6.59 | 115 |  |  |  | COCCOc1nc(N)c2nc(O)n(Cc3ccc(C(=O)NC4O[C@H](CO)[C@H](O)[C@H](O)[C@H]4O)cc3)c2n1 (stereo partly specified) |
| 6.97 | 109 | 7.25 | 113 |  |  |  | COCCOc1nc(N)c2nc(O)n(Cc3ccc(C(=O)N[C@H]4[C@H](O)[C@H]5O[C@H]6[C@H](O)[C@@H](O)[C@@H](O[C@H]7[C@H](O)[C@@H](O)[C@@H](O[C@H]8[C@H](O)[C@@H](O)[C@@H](O[C@H]9[C@H](O)[C@@H](O)[C@@H](O[C@H]%10[C@H](O)[C@@H](O)[C@@H](O[C@H]%11[C@H](O)[C@@H](O)[C@@H](O[C@H]%12[C@H](O)[C@@H](O)[C@@H](O[C@@H]4[C@@H](CO)O5)O[C@@H]%12CO)O[C@@H]%11CO)O[C@@H]%10CO)O[C@@H]9CO)O[C@@H]8CO)O[C@@H]7CO)O[C@@H]6CO)cc3)c2n1 |
| 6.63 | 139 | 6.62 | 103 |  |  | 2 | COCCOc1nc(N)c2nc(O)n(Cc3ccc(C(=O)N[C@H]4C(O)O[C@H](CO)[C@@H](O)[C@@H]4O)cc3)c2n1 (stereo partly specified) |
| 6.60 | 116 | 6.52 | 121 |  |  |  | COCCOc1nc(N)c2nc(O)n(Cc3ccc(C(=O)NC4O[C@H](CO)[C@@H](O)[C@H](O)[C@@H]4O)cc3)c2n1 (stereo partly specified) |
| 6.88 | 130 | 6.97 | 97 |  |  |  | COCCOc1nc(N)c2nc(O)n(Cc3ccc(C(=O)NC[C@H]4O[C@@H]5O[C@H]6[C@H](O)[C@@H](O)[C@@H](O[C@H]7[C@H](O)[C@@H](O)[C@@H](O[C@H]8[C@H](O)[C@@H](O)[C@@H](O[C@H]9[C@H](O)[C@@H](O)[C@@H](O[C@H]%10[C@H](O)[C@@H](O)[C@@H](O[C@H]%11[C@H](O)[C@@H](O)[C@@H](O[C@H]%12[C@H](O)[C@@H](O)[C@@H](O[C@H]4[C@H](O)[C@H]5O)O[C@@H]%12CO)O[C@@H]%11CO)O[C@@H]%10CO)O[C@@H]9CO)O[C@@H]8CO)O[C@@H]7CO)O[C@@H]6CO)cc3)c2n1 |
| 6.89 | 127 | 7.15 | 126 |  |  |  | COCCOc1nc(N)c2nc(O)n(Cc3ccc(C(=O)NC[C@H]4O[C@@H]5O[C@H]6[C@H](O)[C@@H](O)[C@@H](O[C@H]7[C@H](O)[C@@H](O)[C@@H](O[C@H]8[C@H](O)[C@@H](O)[C@@H](O[C@H]9[C@H](O)[C@@H](O)[C@@H](O[C@H]%10[C@H](O)[C@@H](O)[C@@H](O[C@H]4[C@H](O)[C@H]5O)O[C@@H]%10CO)O[C@@H]9CO)O[C@@H]8CO)O[C@@H]7CO)O[C@@H]6CO)cc3)c2n1 |
| 6.60 | 100 | 6.36 | 100 | 5.67 | 5.68 |  | COCCOc1nc(N)c2[nH]c(=O)n(Cc3ccc(C(=O)O)cc3)c2n1 |
